# Measurements taken from PubChem BioAssay.
# Calls of active or inactive are those of the source. Cut-off read from the data, not from the text of the source, unless noted: active = inhibition above about 30%; inactive = the rest.
# What was measured:
# [1] = reducers of endogenous Her2 protein level, primary screen, SKBR3 breast tumor cells, AlphaScreen, ATP viability (AID 461;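 active = Her2 level under about 52% in both replicate screens, with viability over 70% of control, limit read from the data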;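 for Her2 level: lower value means less Her2 protein in the cells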;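 for viability: percent of carrier control wells set as 100% viability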); conditions: 18-24 h, measured here: SKBR3 viability, ATP luminescence, at 10 µM
# [2] = biological target: Receptor tyrosine-protein kinase erbB-2 (Homo sapiens) (UniProt P04626); assay: as above; conditions: 18-24 h, at 10 µM, stronger effect = lower value
# Receptor tyrosine-protein kinase erbB-2 (Homo sapiens), sequence (P04626 whole entry, looked up): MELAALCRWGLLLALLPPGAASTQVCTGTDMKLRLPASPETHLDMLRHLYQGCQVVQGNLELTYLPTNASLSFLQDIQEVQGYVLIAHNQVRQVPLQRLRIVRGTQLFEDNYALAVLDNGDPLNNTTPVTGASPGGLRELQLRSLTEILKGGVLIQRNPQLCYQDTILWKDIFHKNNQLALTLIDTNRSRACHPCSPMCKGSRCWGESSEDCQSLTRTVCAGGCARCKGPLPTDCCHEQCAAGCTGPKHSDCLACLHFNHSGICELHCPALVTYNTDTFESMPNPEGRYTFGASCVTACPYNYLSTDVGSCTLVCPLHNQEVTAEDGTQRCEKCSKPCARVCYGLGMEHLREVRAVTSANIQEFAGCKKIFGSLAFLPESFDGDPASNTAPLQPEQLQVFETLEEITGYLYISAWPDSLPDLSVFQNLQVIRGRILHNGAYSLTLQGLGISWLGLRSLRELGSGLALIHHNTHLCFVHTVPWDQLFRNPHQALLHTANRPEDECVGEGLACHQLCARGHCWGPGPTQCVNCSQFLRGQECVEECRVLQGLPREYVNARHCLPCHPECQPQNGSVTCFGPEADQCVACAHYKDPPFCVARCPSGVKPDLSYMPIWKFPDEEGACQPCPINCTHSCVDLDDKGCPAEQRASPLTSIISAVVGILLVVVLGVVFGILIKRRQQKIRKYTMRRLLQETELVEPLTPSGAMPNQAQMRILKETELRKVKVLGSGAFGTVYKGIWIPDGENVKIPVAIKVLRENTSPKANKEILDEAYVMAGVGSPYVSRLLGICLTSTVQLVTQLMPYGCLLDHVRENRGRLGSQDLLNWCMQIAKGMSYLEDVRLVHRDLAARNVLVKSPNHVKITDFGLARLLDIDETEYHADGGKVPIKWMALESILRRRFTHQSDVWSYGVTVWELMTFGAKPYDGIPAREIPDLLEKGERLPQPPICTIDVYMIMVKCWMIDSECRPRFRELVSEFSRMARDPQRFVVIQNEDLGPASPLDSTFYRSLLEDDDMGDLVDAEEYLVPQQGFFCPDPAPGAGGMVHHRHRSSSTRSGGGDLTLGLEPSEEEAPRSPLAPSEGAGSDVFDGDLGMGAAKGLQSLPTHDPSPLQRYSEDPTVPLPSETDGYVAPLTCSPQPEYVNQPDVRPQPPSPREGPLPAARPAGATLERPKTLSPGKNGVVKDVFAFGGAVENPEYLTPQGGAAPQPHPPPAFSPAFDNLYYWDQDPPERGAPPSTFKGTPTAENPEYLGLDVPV
# [3] = SK-BR-3 cell growth inhibitors, pilot screen, 24 h, human (AID 572;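 active = viability at or below 10% of carrier control in both of two separate runs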;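 note: compound exposure lasted between 18 and 24 h rather than exactly 24 h; 100% = carrier-treated control wells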); conditions: SK-BR-3 viability, CellTiter-Glo luminescence, at 10 µM, stronger effect = lower value
# [4] = HUVEC growth inhibition – cell-based, human, primary screen (AID 575;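 active = viability at or below 30% in both replicate assays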;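 note: 100% = median of untreated cell wells with 0.1% DMSO on each plate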); conditions: HUVEC proliferation, CellTiter-Glo luminescence, 72 h; at 10 µM; stronger effect = lower value
# In short: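 Test system – primary HUVEC, no more than 12 passages · Dosing – one dose, 10 µM final, 0.1% DMSO · Times – 72 h treatment at 37 °C · Measured by – ATP-based CellTiter-Glo luminescent read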
# [5] = growth inhibitors of H69AR lung tumor, primary screen, human, duplicate replicates (AID 580;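 active = viability at or under a set limit in both replicates, limit being median viability minus 3 SD, cut at about 48% in these data, passing the limit was not always enough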;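 note: 100% = mean luminescence of untreated wells and 0% = no signal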); conditions: H69AR lung tumor cells viability, ATP luminescence, 72 h; at 10 µM; stronger effect = lower value
# [6] = reversal of MRP1-mediated doxorubicin resistance, pilot screen, H69AR cells, doxorubicin co-treatment (AID 601;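 active = viability loss from added drug above about 55%, and viability with drug at most 40%, in both replicates, limit read from the data, passing the limit was not always enough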); conditions: CellTiter-Glo, 72 h, at 10 µM; for differential viability (reversal): stronger effect = higher value
# [7] = 384-well plate pilot, post-Golgi transport modulator project, inhibition of yeast transport mutant growth (AID 636; in the data active = inhibition above about 31%); conditions: absorbance 615 nm, about 18 h, stronger effect = higher value
# [8] = growth suppression of yeast trafficking mutant, preliminary HTS, modulators of trafficking downstream of Golgi apparatus project, 1536-format plate, OD 615 nm (AID 637); conditions: yeast transport mutant growth, absorbance 615 nm, 18 h; stronger effect = higher value
# [9] = H69AR cells + 2 uM doxorubicin, measured here: viability with 2 uM doxorubicin, stronger effect = lower value
# [10] = H69AR cells, compound alone cytotoxicity
SMILES,viability [1],Her2 level [2],viability [3],viability [4],viability [5],differential viability (reversal) ([6]; H69AR cells + 2 uM doxorubicin),"viability [6, 9]","viability [6, 10]",inhibition [7],inhibition [8]
O=C(Nc1cccnc1)c1ccc2c(c1)OCO2,119%,121% (inactive),119% (inactive),99.6% (inactive),97.7% (inactive),13.8% (inactive),83.9%,97.7%,-5.33% (inactive),9.84% (inactive)
Cc1ccc(-c2nc(=S)c3c(n2Cc2ccco2)CCCC3)cc1,79%,79% (inactive),79% (inactive),86.9% (inactive),10.3% (active),-0.31% (inactive),10.6%,10.3%,-1.47% (inactive),-5.32% (inactive)
CCOc1cc(S(=O)(=O)Nc2ccccn2)ccc1F,114%,110% (inactive),114% (inactive),108% (inactive),101% (inactive),7.25% (inactive),93.3%,101%,-4% (inactive),-5.9% (inactive)
O=C(Nc1ccc2nc(-c3cccs3)[nH]c2c1)c1ccco1,108%,98.5% (inactive),108% (inactive),94.2% (inactive),75.2% (inactive),1.25% (inactive),74%,75.2%,0.13% (inactive),2.95% (inactive)
CCOC(=O)C1CCN(S(=O)(=O)c2cc(Cl)c(C)cc2OC)CC1,90%,92.5% (inactive),90% (inactive),105% (inactive),85.2% (inactive),-9.44% (inactive),94.6%,85.2%,-2.5% (inactive),-3.39% (inactive)
CCn1c(=O)c(=O)[nH]c2cc(C(=O)N3CCN(c4ccccc4F)CC3)ccc21,110%,91.5% (inactive),110% (inactive),97.1% (inactive),98.9% (inactive),5.58% (inactive),93.3%,98.9%,0.14% (inactive),-0.16% (inactive)
Cn1c(=O)c2c(ncn2CC(=O)OCC(=O)NC2CCCc3ccccc32)n(C)c1=O (stereo not given),98%,94% (inactive),98% (inactive),110% (inactive),97.7% (inactive),5.3% (inactive),92.4%,97.7%,-0.68% (inactive),1.59% (inactive)
O=C(COc1ccc(Cl)cc1)NCc1nnc(SCC(=O)Nc2ccc3c(c2)OCCO3)o1,102%,122% (inactive),102% (inactive),112% (inactive),97.3% (inactive),-3.68% (inactive),101%,97.3%,2.82% (inactive),-11.7% (inactive)
COC(=O)c1cc(Br)c(=O)n(-c2nccs2)c1,121%,93.5% (inactive),121% (inactive),107% (inactive),96.5% (inactive),9.32% (inactive),87.2%,96.5%,-4.27% (inactive),-6.39% (inactive)
CC1/C(=N/O)C(CN(C)C)C2CC1C2(C)C (stereo not given),107%,84.5% (inactive),107% (inactive),99.3% (inactive),108% (inactive),31.7% (inactive),76.3%,108%,-3.38% (inactive),-3.49% (inactive)
COCCCn1c2nc3ccccc3nc2c2c(=O)n(-c3ccccc3OC)cnc21,97.5%,100% (inactive),97.5% (inactive),97.8% (inactive),73.7% (inactive),6.27% (inactive),67.5%,73.7%,-0.8% (inactive),4.75% (inactive)
Cc1cc(C)c(OCC(=O)Nc2ccc3c(c2)OCO3)cc1C,106%,116% (inactive),106% (inactive),92% (inactive),84.5% (inactive),-3.51% (inactive),88%,84.5%,-4% (inactive),-11.4% (inactive)
Cc1ccc(-n2nnnc2SCC(=O)N2CCN(C(=O)c3ccco3)CC2)c(C)c1,119%,84.5% (inactive),119% (inactive),86% (inactive),95.5% (inactive),0.745% (inactive),94.8%,95.5%,-7.76% (inactive),-2.18% (inactive)
Cc1ccccc1-c1nc(CN2CCC(C(=O)NCc3cccnc3)CC2)c(C)o1,88.5%,82.5% (inactive),88.5% (inactive),85.7% (inactive),87.1% (inactive),0.825% (inactive),86.3%,87.1%,-1.71% (inactive),0% (inactive)
Cc1ccc(C)c(NC(=O)c2ccc3c(c2)N(Cc2ccc(F)cc2)C(=O)CS3=O)c1 (stereo not given),85.5%,102% (inactive),85.5% (inactive),95.2% (inactive),97.1% (inactive),3.96% (inactive),93.1%,97.1%,-1.6% (inactive),-0.66% (inactive)
C/C(N)=C(/C#N)C(=O)COC(=O)CCSc1ccccc1,97.5%,89% (inactive),97.5% (inactive),84.4% (inactive),101% (inactive),-0.045% (inactive),101%,101%,-0.13% (inactive),4.59% (inactive)
